# Experiments:
# Histamine H3 receptor [1] = target: Histamine H3 receptor (Homo sapiens, UniProt Q9Y5N1); test: Displacement of [3H]N-alpha-methylhistamine from human recombinant histamine H3 receptor expressed in HEK293 cells; format: cell-based
# hERG (KCNH2) = hERG (KCNH2) (Homo sapiens, UniProt Q12809); test: in vitro
# Histamine H3 receptor [2] = target: Histamine H3 receptor (Mus musculus, UniProt P58406); test: Displacement of [3H]N-alpha-methylhistamine from mouse brain histamine H3 receptor
# Histamine H3 receptor (Mus musculus, UniProt P58406), sequence (P58406 whole entry): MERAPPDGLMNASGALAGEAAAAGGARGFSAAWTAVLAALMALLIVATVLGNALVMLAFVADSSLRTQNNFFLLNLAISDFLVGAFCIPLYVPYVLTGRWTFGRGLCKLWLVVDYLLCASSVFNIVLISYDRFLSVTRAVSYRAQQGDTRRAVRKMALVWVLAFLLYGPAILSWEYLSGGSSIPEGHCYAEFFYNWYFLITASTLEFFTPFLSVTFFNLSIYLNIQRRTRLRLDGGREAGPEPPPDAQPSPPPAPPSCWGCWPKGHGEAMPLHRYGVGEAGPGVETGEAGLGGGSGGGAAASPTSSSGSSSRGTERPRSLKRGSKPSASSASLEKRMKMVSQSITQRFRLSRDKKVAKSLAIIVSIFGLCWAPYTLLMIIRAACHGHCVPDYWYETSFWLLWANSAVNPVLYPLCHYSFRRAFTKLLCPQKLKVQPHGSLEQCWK
# Mus musculus [3] = test: Ex vivo displacement of [3H]N-alpha-methylhistamine from histamine H3 receptor in ICR mouse at 10 mg/kg, po by receptor occupancy assay relative to control; format: functional
# In short: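 ICR mice dosed orally at 10 mg/kg. Cortex dissected 4 h after dosing and homogenized in ice-cold 50 mM Na2HPO4–KH2PO4 buffer pH 6.8, then frozen at −80 °C for at least 12 h. Protein measured by BCA. Incubation 30 min at room temperature, in quadruplicate. Stopped by filtration on PEI-presoaked GF/B plates and counted. Specific binding calculated as total minus nonspecific.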
# in vivo [4] = conditions: rat, plasma, po, 10 mg/kg
# [5] = Cmax in rat; format: ADME, organism-based; conditions: in vivo
# In short: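 Rats dosed orally at 10 mg/kg. Cmax taken from the plasma profile.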
# [6] = Cmax in monkey; format: ADME, organism-based, Macaca mulatta; conditions: rhesus monkey, in vivo
# In short: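 Monkeys dosed orally at 3 mg/kg. Cmax taken from the plasma profile.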
# [7] = AUC (0 to 24 hrs) in monkey at 3 mg/kg, po; format: ADME, organism-based, Macaca mulatta; design: time < 24 hr, dose 3 mg/kg, route oral; conditions: rhesus monkey, plasma
# In short: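 Monkeys dosed orally at 3 mg/kg. AUC calculated over 0–24 h.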
# Mus musculus [8] = test: Ex vivo displacement of [3H]N-alpha-methylhistamine from histamine H3 receptor in ICR mouse at 10 mg/kg, po by receptor occupancy assay relative to control
# in vivo [9] = conditions: ICR, mouse, brain/plasma, po, 30 mg/kg
# Histamine H3 receptor [10] = target: Histamine H3 receptor (Cavia porcellus, UniProt Q9JI35); test: Antagonist activity at guinea pig jejunum histamine H3 receptor by electric field stimulation assay; format: functional, tissue-based; conditions: read-out: pA2 (converted)
# Histamine H3 receptor (Cavia porcellus, UniProt Q9JI35), sequence (Q9JI35 whole entry): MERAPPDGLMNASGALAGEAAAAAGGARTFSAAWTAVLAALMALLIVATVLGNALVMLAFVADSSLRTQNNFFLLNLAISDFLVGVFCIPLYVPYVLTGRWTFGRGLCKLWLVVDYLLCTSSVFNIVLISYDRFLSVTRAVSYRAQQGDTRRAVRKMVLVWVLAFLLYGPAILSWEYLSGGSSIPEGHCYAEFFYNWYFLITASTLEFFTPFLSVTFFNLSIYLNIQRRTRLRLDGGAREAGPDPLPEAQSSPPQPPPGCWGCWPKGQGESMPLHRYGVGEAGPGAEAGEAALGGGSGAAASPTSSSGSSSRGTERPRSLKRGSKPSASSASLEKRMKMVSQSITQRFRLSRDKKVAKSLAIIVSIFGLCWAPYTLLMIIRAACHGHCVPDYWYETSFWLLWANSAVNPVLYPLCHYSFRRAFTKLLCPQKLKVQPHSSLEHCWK
# Histamine H3 receptor (Homo sapiens, UniProt Q9Y5N1), sequence (Q9Y5N1 whole entry): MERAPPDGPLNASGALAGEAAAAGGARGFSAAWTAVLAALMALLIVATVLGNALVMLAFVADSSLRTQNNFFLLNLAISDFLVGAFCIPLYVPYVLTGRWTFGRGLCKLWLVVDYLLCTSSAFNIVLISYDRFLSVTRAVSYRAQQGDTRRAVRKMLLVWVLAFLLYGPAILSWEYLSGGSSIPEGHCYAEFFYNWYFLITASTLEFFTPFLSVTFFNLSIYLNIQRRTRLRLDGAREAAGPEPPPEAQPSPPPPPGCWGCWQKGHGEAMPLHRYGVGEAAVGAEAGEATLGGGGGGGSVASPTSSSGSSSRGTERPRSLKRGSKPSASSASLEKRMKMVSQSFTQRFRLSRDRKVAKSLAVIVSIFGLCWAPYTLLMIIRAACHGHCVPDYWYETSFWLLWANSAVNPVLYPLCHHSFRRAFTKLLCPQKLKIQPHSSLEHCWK
# hERG (KCNH2), sequence (Q12809 whole entry): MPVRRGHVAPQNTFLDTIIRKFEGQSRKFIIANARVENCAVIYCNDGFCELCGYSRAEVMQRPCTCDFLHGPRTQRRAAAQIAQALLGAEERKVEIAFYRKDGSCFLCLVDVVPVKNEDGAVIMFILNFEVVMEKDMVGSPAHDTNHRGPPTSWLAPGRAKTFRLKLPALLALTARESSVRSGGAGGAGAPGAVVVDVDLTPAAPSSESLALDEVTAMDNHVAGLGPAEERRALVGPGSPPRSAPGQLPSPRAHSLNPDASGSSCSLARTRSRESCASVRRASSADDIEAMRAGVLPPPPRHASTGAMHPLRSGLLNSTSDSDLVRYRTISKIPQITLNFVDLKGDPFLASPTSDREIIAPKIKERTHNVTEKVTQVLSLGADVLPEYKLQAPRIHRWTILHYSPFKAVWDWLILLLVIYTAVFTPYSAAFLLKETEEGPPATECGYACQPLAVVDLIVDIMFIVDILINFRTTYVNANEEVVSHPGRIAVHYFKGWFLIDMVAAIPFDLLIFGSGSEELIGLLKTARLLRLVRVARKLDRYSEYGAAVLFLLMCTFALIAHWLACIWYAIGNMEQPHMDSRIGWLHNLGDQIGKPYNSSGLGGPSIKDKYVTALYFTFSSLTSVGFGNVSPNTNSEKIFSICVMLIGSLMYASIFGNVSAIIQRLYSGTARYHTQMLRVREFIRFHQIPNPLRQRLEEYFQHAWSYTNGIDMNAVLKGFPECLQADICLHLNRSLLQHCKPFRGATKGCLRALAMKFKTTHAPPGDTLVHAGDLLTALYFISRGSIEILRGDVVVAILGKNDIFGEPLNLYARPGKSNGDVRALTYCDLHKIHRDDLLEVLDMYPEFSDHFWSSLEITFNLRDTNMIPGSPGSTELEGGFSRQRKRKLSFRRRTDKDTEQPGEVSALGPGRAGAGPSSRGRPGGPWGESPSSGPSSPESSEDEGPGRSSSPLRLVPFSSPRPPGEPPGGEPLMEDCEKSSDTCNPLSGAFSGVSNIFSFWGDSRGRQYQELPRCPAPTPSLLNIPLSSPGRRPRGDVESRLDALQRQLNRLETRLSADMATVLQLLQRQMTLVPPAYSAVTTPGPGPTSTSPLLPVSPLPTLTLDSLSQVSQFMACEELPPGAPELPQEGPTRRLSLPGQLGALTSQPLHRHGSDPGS
structure (smiles),measurement,setting,value
Clc1ccc2nc(N3CCC(N4CCCCC4)CC3)sc2n1,Ki,Histamine H3 receptor [1],1700 nM
COc1cc(-c2cnc3nc(N4CCC(N5CCCCC5)CC4)sc3c2)ccn1,inhibition at 10 µM,hERG (KCNH2),98%
N#Cc1ccc(-c2cc3sc(N4CCC(N5CCCCC5)CC4)nc3cn2)cc1,Ki,Histamine H3 receptor [1],126 nM
COc1cccc(-c2cnc3nc(N4CCC(N5CCCCC5)CC4)sc3c2)c1,Ki,Histamine H3 receptor [1],140 nM
CC(=O)c1cccc(-c2cnc3nc(N4CCC(N5CCCCC5)CC4)sc3c2)c1,Ki,Histamine H3 receptor [1],33 nM
CC(=O)Nc1cc2sc(N3CCC(N4CCCCC4)CC3)nc2cn1,Ki,Histamine H3 receptor [1],53 nM
Nc1cnc(-c2cnc3nc(N4CCC(N5CCCCC5)CC4)sc3c2)cn1,inhibition at 10 µM,hERG (KCNH2),20%
CC(=O)Nc1ccc(-c2cnc3nc(N4CCC(N5CCCCC5)CC4)sc3c2)cn1,Ki,Histamine H3 receptor [2],20 nM
same,Activity,Mus musculus [3],45%
same,inhibition at 10 µM,hERG (KCNH2),20%
CC(=O)c1cccc(-c2cc3sc(N4CCC(N5CCCCC5)CC4)nc3cn2)c1,Ki,Histamine H3 receptor [1],80 nM
CC(=O)Nc1cnc2nc(N3CCC(N4CCCCC4)CC3)sc2c1,Ki,Histamine H3 receptor [1],31 nM
c1cc2sc(N3CCC(N4CCCCC4)CC3)nc2cn1,Ki,Histamine H3 receptor [1],128 nM
Fc1cc(-c2cc3sc(N4CCC(N5CCCCC5)CC4)nc3cn2)ccn1,inhibition at 10 µM,hERG (KCNH2),85%
COc1cccc(-c2cc3sc(N4CCC(N5CCCCC5)CC4)nc3cn2)c1,Ki,Histamine H3 receptor [1],230 nM
Oc1ccc(-c2cc3sc(N4CCC(N5CCCCC5)CC4)nc3cn2)cc1,Ki,Histamine H3 receptor [1],213 nM
COc1cc(-c2cc3sc(N4CCC(N5CCCCC5)CC4)nc3cn2)ccn1,inhibition at 10 µM,hERG (KCNH2),91%
Fc1ccc(-c2cc3sc(N4CCC(N5CCCCC5)CC4)nc3cn2)cn1,AUC(0-t) at 6 h,in vivo [4],1070 ng·h/mL
same,Ki,Histamine H3 receptor [2],89 nM
same,Activity,Mus musculus [3],95%
same,Cmax,[5],234 ng/mL
same,Cmax,[6],33 ng/mL
same,AUC(0-t) at 24 h,[7],624 ng·h/mL
Brc1cnc2nc(N3CCC(N4CCCCC4)CC3)sc2c1,Ki,Histamine H3 receptor [1],141 nM
Nc1ccc(-c2cnc3nc(N4CCC(N5CCCCC5)CC4)sc3c2)cn1,Activity,Mus musculus [3],3%
N#Cc1cc(-c2cc3sc(N4CCC(N5CCCCC5)CC4)nc3cn2)ccc1F,Ki,Histamine H3 receptor [1],46 nM
Nc1cc2sc(N3CCC(N4CCCCC4)CC3)nc2cn1,Ki,Histamine H3 receptor [1],73 nM
N#Cc1cc2sc(N3CCC(N4CCCCC4)CC3)nc2cn1,Ki,Histamine H3 receptor [1],35 nM
Clc1cc2sc(N3CCC(N4CCCCC4)CC3)nc2cn1,AUC(0-t) at 6 h,in vivo [4],56 ng·h/mL
same,Activity,Mus musculus [8],80%
same,Kp at 96 h,in vivo [9],4.52
same,Ki,Histamine H3 receptor [2],75 nM
same,inhibition at 10 µM,hERG (KCNH2),59%
c1ncc(-c2cnc3nc(N4CCC(N5CCCCC5)CC4)sc3c2)cn1,Ki,Histamine H3 receptor [2],66 nM
same,Activity,Mus musculus [3],0%
same,inhibition at 10 µM,hERG (KCNH2),30%
CCCN1CCN(c2nc3cnccc3s2)CC1,Kb,Histamine H3 receptor [10],56.2 nM
Nc1cnc2nc(N3CCC(N4CCCCC4)CC3)sc2c1,Ki,Histamine H3 receptor [1],79 nM
Clc1cnc2nc(N3CCC(N4CCCCC4)CC3)sc2c1,Ki,Histamine H3 receptor [1],125 nM
Oc1ccc(-c2cc3sc(N4CCC(N5CCCCC5)CC4)nc3cn2)cn1,Ki,Histamine H3 receptor [2],20 nM
same,Activity,Mus musculus [3],1%
Fc1ncccc1-c1cc2sc(N3CCC(N4CCCCC4)CC3)nc2cn1,inhibition at 10 µM,hERG (KCNH2),88%
c1cnc2nc(N3CCC(N4CCCCC4)CC3)sc2c1,Ki,Histamine H3 receptor [1],139 nM
N#Cc1cnc2nc(N3CCC(N4CCCCC4)CC3)sc2c1,Ki,Histamine H3 receptor [1],36 nM
N#Cc1cc(-c2cnc3nc(N4CCC(N5CCCCC5)CC4)sc3c2)ccc1F,AUC(0-t) at 6 h,in vivo [4],339 ng·h/mL
Oc1ccc(-c2cnc3nc(N4CCC(N5CCCCC5)CC4)sc3c2)cc1,Ki,Histamine H3 receptor [1],59 nM

# Source: ChEMBL document CHEMBL1154162, “Synthesis and structure-activity relationships of 2-(1,4'-bipiperidin-1'-yl)thiazolopyridine as H3 receptor antagonists” (Bioorg Med Chem Lett, 2009)
